Only some compounds are listed: those with a hit (about 1.8% of all), similar ones and a draw of the others.
GRK2 aptamer HTS: blocks RNA aptamer binding to human GRK2; P25098; bead flow cytometry, FAM-aptamer displacement from GRK2; inhibition of aptamer binding, % at 10 µM; 330,000 tested, 0.59% active;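 active = inhibition of aptamer binding above 40%, roughly 3 SD of noise, on plates passing a quality check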;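 also: median bead fluorescence of bound FAM aptamer so fluorescent compounds give negative values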
Target sequence (P25098 whole entry, looked up): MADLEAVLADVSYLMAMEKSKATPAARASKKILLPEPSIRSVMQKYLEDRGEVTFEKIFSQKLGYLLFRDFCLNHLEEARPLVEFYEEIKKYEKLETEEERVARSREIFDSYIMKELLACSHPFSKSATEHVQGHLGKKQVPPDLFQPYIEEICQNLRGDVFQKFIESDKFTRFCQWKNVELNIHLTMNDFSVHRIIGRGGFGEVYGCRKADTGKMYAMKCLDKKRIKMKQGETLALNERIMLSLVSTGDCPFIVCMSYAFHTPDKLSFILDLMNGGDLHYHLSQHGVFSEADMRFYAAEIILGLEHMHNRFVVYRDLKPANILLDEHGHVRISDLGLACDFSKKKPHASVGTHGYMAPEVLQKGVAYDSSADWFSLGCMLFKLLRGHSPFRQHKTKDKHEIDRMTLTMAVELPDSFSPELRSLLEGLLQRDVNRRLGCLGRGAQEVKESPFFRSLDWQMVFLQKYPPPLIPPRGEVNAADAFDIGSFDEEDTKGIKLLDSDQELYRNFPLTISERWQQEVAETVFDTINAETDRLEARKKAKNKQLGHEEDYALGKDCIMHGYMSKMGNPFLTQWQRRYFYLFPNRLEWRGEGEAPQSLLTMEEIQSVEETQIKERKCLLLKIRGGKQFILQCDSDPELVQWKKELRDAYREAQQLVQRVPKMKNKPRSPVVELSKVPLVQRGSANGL
DDE Tn6 FP inh: DD(E)-Tn6 binding inhibition, primary FP screen; P02675; Fibrin DD(E) TRITC-Tn6 fluorescence polarization displacement; inhibition, % at 8.3 µM; 370,000 tested, 0.21% active; AID 720509;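 active = inhibition above a per-campaign cutoff: mean of compounds within control limits plus 3 SD, cut at about 15% in these data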;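 also: 0% = median of all compound wells on the plate and 100% = blocking peptide control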
CAL PDZ FP-1: CAL PDZ (human) peptide binding inhibition. Q9HD26. purified CAL PDZ, TMR-peptide fluorescence polarization, 1 h. inhibition, % at 24.9 µM. 300,000 tested, 0.92% active;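 active = mean inhibition of at least 30% with at least half of replicates also reaching 30%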;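 also: 0% = DMSO neutral control and 100% = excess unlabeled competitor peptide PRC23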
Tn7 DDE FP: DD(E)-Tn7 binding inhibition, primary FP screen | inhibition, % at 8.3 µM | 370,000 tested, 0.13% active | P02675 | FP displacement of FITC-Tn7 peptide from fibrin DD(E); 0% = median of compound wells per plate | AID 720508;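 active = inhibition above the mean of compounds falling within the control limits plus 3 SD of them, cut at about 14% in these data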;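 also: 0% = plate median of compound wells and 100% = 10 µM Aha-Tn7 peptide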
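Assay system: Fibrin-DD(E) protein isolated from polymerized human fibrin clots; read-out basis: percent inhibition; medium: Tris/NaCl/CaCl2 buffer, pH 7.8; signal: FP measurement; incubation: 10 min plus 3 h, room temperature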
CAL PDZ FP-2: human CAL PDZ-peptide interaction inhibition. Q9HD26. purified CAL PDZ, TMR-peptide fluorescence polarization, 1 h. inhibition, % at 20 µM. 330,000 tested, 0.02% active. AID 504414;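 active = highest replicate inhibition of at least 40%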;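 also: plate controls were DMSO neutral control wells for no effect and unlabeled competitor peptide control wells for full effect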
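Test system: tagged CAL PDZ domain / Buffer or medium: sodium phosphate/NaCl buffer pH 7.4 with TCEP, IgG, Thesit / Reagent: TMR-labelled reporter peptide T*-PRC34 bound in PDZ groove / Compound dosing: single point, 20 µM / Schedule: 1 h incubation at room temperature before polarization reading / Technique: fluorescence polarization (mP) / Benchmarks: unlabelled peptide, DMSO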
ARNT TACC3 PPI: disruptors of human ARNT/TACC3 interaction; AlphaScreen His-ARNT PAS-B/GST-TACC3 binding, luminescence; TACC3 fragment carries E629A point mutation; AID 623870; inhibition, % at 9.99 µM; 390,000 tested, 0.66% active;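 active = mean inhibition of replicates at least 50% and at least half of replicates each reaching 50%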;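 also: 0% = complete ARNT plus TACC3 wells and 100% = ARNT alone without TACC3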
Tn6 DDE ctr: counter-screen for inhibitors of Tn6 peptide binding to fibrin DD(E). 680 tested, 2% active. shares compounds with DDE Tn6 FP inh. inhibition, % at 8.3 µM. TRITC-Tn6 fluorescence polarization displacement; 0% = median of compound wells, not DMSO;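 active = inhibition above the mean of test compounds lying between the control limits plus 3 SD of those, cut at about 14% in these data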;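 also: 0% = median of compound wells and 100% = wells with Aha-Tn7 blocking peptide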
DDE Tn6 confirm: DD(E)-Tn6 binding inhibition, FP confirmation. inhibition, % at 8.3 µM. 680 tested, 10% active. AID 720631. FP displacement of TRITC-Tn6 peptide from DD(E); 0% = per-plate median of test wells. shares compounds with DDE Tn6 FP inh;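 active = inhibition above the mean of compounds lying within the control limits plus 3 SD, cut at about 16% in these data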;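 also: 100% = high control wells holding a competing inhibitor peptide at 10 µM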
* = called active by the depositor; · = not tested or not shown; + = active, no number; ! = not confirmed by another sample.

SMILES	GRK2 aptamer HTS	DDE Tn6 FP inh	CAL PDZ FP-1	Tn7 DDE FP	CAL PDZ FP-2	ARNT TACC3 PPI	Tn6 DDE ctr	DDE Tn6 confirm
COc1ccc(C2(C)NC(=O)N(CC(=O)NC(C)c3ccc(CC(C)C)cc3)C2=O)cc1 (stereo not drawn)	2.0	18.7*	-0.9	1.9	0.5	-1.5	9.3	-0.3
COc1ccc(C(=O)O[C@@H]2CCC[C@@]3(C(=O)N(Cc4ccccc4)c4ccccc43)[C@H]2NC(=O)CCc2ccccc2)cc1OC	·	-11.6	·	-1.6	·	·	·	·
CCCCCC(=O)Nc1ccc2oc(-c3cncc(Br)c3)nc2c1	0.0	15.8*	-3.6	-0.7	-0.5	0.0	-4.7	-12.9
Cc1cc2cc(CNS(=O)(=O)c3ccc4ccccc4c3)ccc2n1C	4.0	49.6*	2.3	-1.6	0.2	-18.8	6.2	19.6*
CC(=O)Nc1ccc(S(=O)(=O)NCc2ccc3c(c2)cc(C)n3C)cc1	8.0	61.5*	-3.8	-0.6	-0.9	0.3	-6.0	-9.0
O=S(=O)(N[C@@H]1CC[C@H](CCn2cc(-c3cccc(F)c3)nn2)O[C@H]1CO)c1ccccc1	·	·	·	·	·	4.2	·	·
Cc1cc(C)c(S(=O)(=O)NCc2ccc3c(c2)cc(C)n3C)c(C)c1	5.0	58.9*	·	-2.8	0.4	1.9	-3.6	8.2
COc1cccc(-c2ccc3c(c2)O[C@@H](CN(C)Cc2ccncc2)[C@@H](C)CN([C@@H](C)CO)S3(=O)=O)c1	·	·	·	·	·	5.7	·	·
O=C(Nc1ccccc1N1CCCC1)c1ccc(Cl)cc1Cl	0.0	16.3*	-0.7	4.5	-2.0	-7.4	0.5	-3.6
O=C(NC(=O)N1CCN(c2ccc([N+](=O)[O-])cn2)CC1)c1ccccc1F	0.0	8.0	·	10.4	0.1	2.2	·	·
CCc1ccc(NC(=O)CSc2ccc(-c3cccnc3)nn2)cc1	1.0	-6.9	-4.9	-1.4	0.7	11.3	·	·
Cc1ccc(C(=O)n2cnc3ccccc32)cc1C	0.0	15.9*	-6.4	-0.1	·	9.7	3.9	3.1
C[C@H](NC(=O)N1CCn2c1nc1ccccc12)C(=O)NCCc1ccccc1	0.0	6.6	-0.8	9.0	-3.2	-3.3	·	·
CSc1sc(C(=O)N2CCCCC2)c(-c2cccs2)c1C#N	0.0	4.2	·	-6.7	-1.9	-1.3	·	·
COc1cc(CCC(=O)OCC(=O)Nc2c(C)cccc2C(C)C)cc(OC)c1OC	4.0	15.5*	-2.8	6.5	-2.0	-3.9	8.6	3.3
O=C(c1ccc(F)cc1)N1CCCCN2[C@H](CO)[C@@H](c3ccc(-c4ccc(F)cc4)cc3)[C@@H]2C1	·	·	·	·	·	11.5	·	·
COc1cccc2c1C(=O)c1c(O)c3c(c(O)c1C2=O)CC(O)(C(C)=O)CC3OC1CC(N(C)C)C(O)C(C)O1 (stereo not drawn)	·	+	10.6	11.3	15.7	9.6	-7.3	93.2*
CN(CC(=O)N1CCc2ccccc21)S(=O)(=O)c1cccs1	0.0	16.1*	-3.9	-4.6	-1.1	3.0	1.5	-4.1
Cc1cc(C(F)(F)F)n2nc(-c3cnn(C)c3C(F)(F)F)c(Cl)c2n1	0.0	16.3*	-4.6	0.3	-2.3	-4.8	9.1	5.2
COc1cc2sc3ccc(-c4ccc(CN5CCOCC5)cc4)cc3c(=O)c2cc1OC	0.0	17.6*	-5.7	1.4	-6.0	-1.1	4.9	-3.5
C[C@@H]1CN(Cc2nc(-c3ccc(Cl)cc3)no2)C[C@H](C)O1	0.0	16.9*	·	-3.1	-0.6	18.6	-0.6	-3.8
CCCN(CC(=O)Nc1ccccc1OC)C(=O)c1nc2nc(C)ccn2n1	0.0	4.4	-3.0	-9.1	0.8	-3.1	·	·
